From ChEMBL document CHEMBL4184124, “Progress in antischistosomal N,N'-diaryl urea SAR” (Bioorg Med Chem Lett, 2018)
Converted amounts (≈) assume the structure as drawn. The source made the active and inactive calls. The calls are words filed in the database; no cut-off is given here.

Tested on: not listed separately
Test: Cytotoxicity against human HC04 cells
Type: cell-based
Details: not given

| Compound | IC50 [µM] |
| --- | --- |
| N#Cc1ccc(NC(=O)Nc2ccnc(C(F)(F)F)c2)cc1 | > 100 |
| O=C(Nc1ccnc(C(F)(F)F)c1)Nc1ccnc(C(F)(F)F)c1 | > 100 |
| N#Cc1ccc(NC(=O)Nc2ccc(F)c(C(F)(F)F)c2)cc1 | > 100 |

Tested on: Schistosoma mansoni
Test: Antischistosomal activity against newly transformed stage of Schistosoma mansoni assessed as parasite death at 10 uM
Type: functional, organism-based
Details: not given
Method in brief: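 Newly transformed schistosomula exposed at 10 µM as a screen for killing; active compounds then titrated to give IC50.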

| Compound | Activity |
| --- | --- |
| O=C(Nc1ccncc1)Nc1ccc(F)c(C(F)(F)F)c1 | Active |
| N#Cc1ccc(NC(=O)Nc2ccnc(C(F)(F)F)c2)cc1 | Active |
| O=C(Nc1ccnc(C(F)(F)F)c1)Nc1ccnc(C(F)(F)F)c1 | Active |
| N#Cc1ccc(NC(=O)Nc2ccc(F)c(C(F)(F)F)c2)cc1 | Active |

Tested on: not listed separately
Test: Tmax in Swiss mouse at 100 mg/kg, po administered as single dose via gavage by LC-MS analysis
Type: ADME, organism-based
Details: in vivo
Method in brief: (§1)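 Single 100 mg/kg oral dose given to non-infected male Swiss outbred mice; plasma sampled over 48 h post-dose; n=2 mice per time point, mean values. AUC taken to last measured concentration.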

| Compound | Tmax [h] |
| --- | --- |
| N#Cc1ccc(NC(=O)Nc2ccnc(C(F)(F)F)c2)cc1 | 2 |
| O=C(Nc1ccnc(C(F)(F)F)c1)Nc1ccnc(C(F)(F)F)c1 | 4 |
| N#Cc1ccc(NC(=O)Nc2ccc(F)c(C(F)(F)F)c2)cc1 | 4 |

Tested on: U2OS
Test: Cytotoxicity against human U2OS cells
Type: cell-based
Details: not given

| Compound | IC50 [µM] |
| --- | --- |
| N#Cc1ccc(NC(=O)Nc2ccnc(C(F)(F)F)c2)cc1 | > 100 |
| O=C(Nc1ccnc(C(F)(F)F)c1)Nc1ccnc(C(F)(F)F)c1 | > 100 |
| N#Cc1ccc(NC(=O)Nc2ccc(F)c(C(F)(F)F)c2)cc1 | > 100 |

Tested on: Schistosoma mansoni
Test: Antischistosomal activity against newly transformed stage of Schistosoma mansoni measured after 72 hrs by microscopic analysis
Type: functional, organism-based
Details: not given
Method in brief: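 Newly transformed schistosomula were first screened at 10 µM; compounds that killed them were then run as a concentration titration to derive IC50 values.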

| Compound | IC50 [µM] |
| --- | --- |
| O=C(Nc1ccncc1)Nc1ccc(F)c(C(F)(F)F)c1 | 5.6 |
| N#Cc1ccc(NC(=O)Nc2ccnc(C(F)(F)F)c2)cc1 | 1.9 |
| O=C(Nc1ccnc(C(F)(F)F)c1)Nc1ccnc(C(F)(F)F)c1 | 2.4 |
| N#Cc1ccc(NC(=O)Nc2ccc(F)c(C(F)(F)F)c2)cc1 | 1.6 |

Tested on: not listed separately
Test: Intrinsic clearance in human liver microsomes assessed per mg protein after 60 mins in presence of NADPH generating system
Type: ADME, microsome
Details: 1 h

| Compound | CLH [µL/min/mg] |
| --- | --- |
| NC(=O)c1ccc(NC(=O)Nc2ccc(F)c(C(F)(F)F)c2)cc1 | 28 |
| O=C(Nc1ccncc1)Nc1ccc(F)c(C(F)(F)F)c1 | 12 |
| N#Cc1ccc(NC(=O)Nc2ccnc(C(F)(F)F)c2)cc1 | < 7 |
| O=C(Nc1ccnc(C(F)(F)F)c1)Nc1ccnc(C(F)(F)F)c1 | < 7 |
| N#Cc1ccc(NC(=O)Nc2ccc(F)c(C(F)(F)F)c2)cc1 | < 7 |

Tested on: HEK293
Test: Cytotoxicity against HEK293 cells
Type: cell-based
Details: Homo sapiens

| Compound | IC50 [µM] |
| --- | --- |
| N#Cc1ccc(NC(=O)Nc2ccnc(C(F)(F)F)c2)cc1 | > 100 |
| O=C(Nc1ccnc(C(F)(F)F)c1)Nc1ccnc(C(F)(F)F)c1 | > 100 |
| N#Cc1ccc(NC(=O)Nc2ccc(F)c(C(F)(F)F)c2)cc1 | > 100 |

Tested on: not listed separately
Test: Intrinsic clearance in mouse liver microsomes assessed per mg protein after 60 mins in presence of NADPH generating system
Type: ADME, microsome
Details: 1 h

| Compound | CLH [µL/min/mg] |
| --- | --- |
| NC(=O)c1ccc(NC(=O)Nc2ccc(F)c(C(F)(F)F)c2)cc1 | 22 |
| O=C(Nc1ccncc1)Nc1ccc(F)c(C(F)(F)F)c1 | 37 |
| N#Cc1ccc(NC(=O)Nc2ccnc(C(F)(F)F)c2)cc1 | < 7 |
| O=C(Nc1ccnc(C(F)(F)F)c1)Nc1ccnc(C(F)(F)F)c1 | < 7 |
| N#Cc1ccc(NC(=O)Nc2ccc(F)c(C(F)(F)F)c2)cc1 | 12 |

Tested on: Schistosoma mansoni
Test: Antischistosomal activity against adult stage of Schistosoma mansoni measured after 72 hrs by microscopic analysis
Type: functional, organism-based
Details: not given

| Compound | IC50 [µM] |
| --- | --- |
| O=C(Nc1ccncc1)Nc1ccc(F)c(C(F)(F)F)c1 | > 10 |
| N#Cc1ccc(NC(=O)Nc2ccnc(C(F)(F)F)c2)cc1 | 3.3 |
| O=C(Nc1ccnc(C(F)(F)F)c1)Nc1ccnc(C(F)(F)F)c1 | 0.88 |
| N#Cc1ccc(NC(=O)Nc2ccc(F)c(C(F)(F)F)c2)cc1 | 0.94 |

Tested on: HFF
Test: Cytotoxicity against HFF
Type: cell-based
Details: Homo sapiens

| Compound | IC50 [µM] |
| --- | --- |
| N#Cc1ccc(NC(=O)Nc2ccnc(C(F)(F)F)c2)cc1 | > 100 |
| O=C(Nc1ccnc(C(F)(F)F)c1)Nc1ccnc(C(F)(F)F)c1 | > 100 |
| N#Cc1ccc(NC(=O)Nc2ccc(F)c(C(F)(F)F)c2)cc1 | 60 |

Tested on: not listed separately
Test: Half-life in Swiss mouse at 100 mg/kg, po administered as single dose via gavage by LC-MS analysis
Type: ADME, organism-based
Details: in vivo
Method in brief: as §1

| Compound | half-life [h] |
| --- | --- |
| N#Cc1ccc(NC(=O)Nc2ccnc(C(F)(F)F)c2)cc1 | 2.3 |
| O=C(Nc1ccnc(C(F)(F)F)c1)Nc1ccnc(C(F)(F)F)c1 | 10 |
| N#Cc1ccc(NC(=O)Nc2ccc(F)c(C(F)(F)F)c2)cc1 | 2.7 |

Tested on: not listed separately
Test: Kinetic solubility of the compound in 0.01M HCl at pH 2 by nephelometric method
Type: physicochemical
Details: read-out: Kinetic_solubility
Method in brief: (§2)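 DMSO stocks spiked into pH 6.5 phosphate buffer or 0.01 M HCl (approx. pH 2.0); nephelometry gave a solubility concentration range.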

| Compound | solubility kinetic [µg/mL] |
| --- | --- |
| NC(=O)c1ccc(NC(=O)Nc2ccc(F)c(C(F)(F)F)c2)cc1 | 6.3 to 12.5 (≈ 18.5 to 36.6 µM) |
| O=C(Nc1ccncc1)Nc1ccc(F)c(C(F)(F)F)c1 | 6.3 to 12.5 (≈ 21.1 to 41.8 µM) |
| N#Cc1ccc(NC(=O)Nc2ccnc(C(F)(F)F)c2)cc1 | 1.6 to 3.1 (≈ 5.22 to 10.1 µM) |
| O=C(Nc1ccnc(C(F)(F)F)c1)Nc1ccnc(C(F)(F)F)c1 | 12.5 to 25 (≈ 35.7 to 71.4 µM) |
| N#Cc1ccc(NC(=O)Nc2ccc(F)c(C(F)(F)F)c2)cc1 | < 1.6 |

Tested on: not listed separately
Test: Drug uptake in Swiss mouse plasma at 100 mg/kg, po administered as single dose via gavage measured after 4 to 48 hrs by LC-MS analysis
Type: ADME, organism-based
Details: in vivo
Method in brief: as §1

| Compound | Drug uptake |
| --- | --- |
| O=C(Nc1ccnc(C(F)(F)F)c1)Nc1ccnc(C(F)(F)F)c1 | Active |

Tested on: not listed separately
Test: AUC (0 to last) in Swiss mouse at 100 mg/kg, po administered as single dose via gavage by LC-MS analysis
Type: ADME, organism-based
Parameters: dose 100 mg/kg, time 0 - last, route oral
Details: in vivo
Method in brief: as §1

| Compound | AUC(0-t) [µM·h] |
| --- | --- |
| N#Cc1ccc(NC(=O)Nc2ccnc(C(F)(F)F)c2)cc1 | 175 |
| O=C(Nc1ccnc(C(F)(F)F)c1)Nc1ccnc(C(F)(F)F)c1 | 953 |
| N#Cc1ccc(NC(=O)Nc2ccc(F)c(C(F)(F)F)c2)cc1 | 216 |

Tested on: not listed separately
Test: Kinetic solubility of the compound in phosphate buffer at pH 6.5 by nephelometric method
Type: physicochemical
Details: read-out: Kinetic_solubility
Method in brief: as §2

| Compound | solubility kinetic [µg/mL] |
| --- | --- |
| NC(=O)c1ccc(NC(=O)Nc2ccc(F)c(C(F)(F)F)c2)cc1 | 6.3 to 12.5 (≈ 18.5 to 36.6 µM) |
| O=C(Nc1ccncc1)Nc1ccc(F)c(C(F)(F)F)c1 | 6.3 to 12.5 (≈ 21.1 to 41.8 µM) |
| N#Cc1ccc(NC(=O)Nc2ccnc(C(F)(F)F)c2)cc1 | 1.6 to 3.1 (≈ 5.22 to 10.1 µM) |
| O=C(Nc1ccnc(C(F)(F)F)c1)Nc1ccnc(C(F)(F)F)c1 | 12.5 to 25 (≈ 35.7 to 71.4 µM) |
| N#Cc1ccc(NC(=O)Nc2ccc(F)c(C(F)(F)F)c2)cc1 | < 1.6 |

Tested on: not listed separately
Test: Cmax in Swiss mouse at 100 mg/kg, po administered as single dose via gavage by LC-MS analysis
Type: ADME, organism-based
Parameters: dose 100 mg/kg, route oral
Details: in vivo
Method in brief: as §1

| Compound | Cmax [µM] |
| --- | --- |
| N#Cc1ccc(NC(=O)Nc2ccnc(C(F)(F)F)c2)cc1 | 20 |
| O=C(Nc1ccnc(C(F)(F)F)c1)Nc1ccnc(C(F)(F)F)c1 | 40 |
| N#Cc1ccc(NC(=O)Nc2ccc(F)c(C(F)(F)F)c2)cc1 | 31 |

Tested on: Schistosoma mansoni
Test: Antischistosomal activity against Schistosoma mansoni cercariae infected in NMRI mouse assessed as reduction in worm burden at 100 mg/kg, po administered as single dose via gavage measured after 21 days relative to control
Type: functional
Parameters: scale not given: the % may be the effect or the level left
Details: not given
Method in brief: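 Infected mice given a single 100 mg/kg oral dose; efficacy read as worm burden reduction (%).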

| Compound | Activity [%] |
| --- | --- |
| N#Cc1ccc(NC(=O)Nc2ccnc(C(F)(F)F)c2)cc1 | 1.6 |
| O=C(Nc1ccnc(C(F)(F)F)c1)Nc1ccnc(C(F)(F)F)c1 | 20 |
| N#Cc1ccc(NC(=O)Nc2ccc(F)c(C(F)(F)F)c2)cc1 | 37 |

Tested on: not listed separately
Test: Octanol-[…] partition coefficient, log D of the compound at pH 7.4 by RP-HPLC method
Details: not given

| Compound | chromatographic logD |
| --- | --- |
| NC(=O)c1ccc(NC(=O)Nc2ccc(F)c(C(F)(F)F)c2)cc1 | 2.7 |
| O=C(Nc1ccncc1)Nc1ccc(F)c(C(F)(F)F)c1 | 3.2 |
| N#Cc1ccc(NC(=O)Nc2ccnc(C(F)(F)F)c2)cc1 | 3 |
| O=C(Nc1ccnc(C(F)(F)F)c1)Nc1ccnc(C(F)(F)F)c1 | 3 |
| N#Cc1ccc(NC(=O)Nc2ccc(F)c(C(F)(F)F)c2)cc1 | 3.8 |
